Reference: ChEMBL document CHEMBL1921766, “Orally active zwitterionic factor Xa inhibitors with long duration of action” (Bioorg Med Chem Lett, 2011)
In brackets after ≈: the same amount, converted by molar mass.

Experiments:
[1] = Metabolic stability in human liver microsomes at 1 uM after 20 to 30 mins by LC/MS/MS analysis in presence of NADPH; assay type: ADME, Microsome; conditions: read-out: Stability
Procedure, shortened: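 Metabolic stability read as percent remaining after incubation with human liver microsomes in vitro.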

[2] = AUC in monkey serum at 1 mg/kg, po by LC-MS/MS analysis; assay type: ADME, organism-based, Macaca mulatta; design: dose 1 mg/kg, route oral; conditions: rhesus monkey
Procedure, shortened: (§1)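 Oral dosing of fasting monkeys (two animals) at 1.0 mg/kg, given as HCl salts. Plasma was sampled at 0.5, 1, 2, 4, 8 and 24 h for ex vivo anti-fXa inhibition (%) and for drug concentration. AUC, Cmax, C24 h and the Cmax/C24 h ratio were taken from the plasma concentrations.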

[3] = Cmax in monkey serum at 1 mg/kg, po by LC-MS/MS analysis; assay type: ADME, organism-based, Macaca mulatta; design: dose 1 mg/kg, route oral; conditions: rhesus monkey; procedure, shortened: as §1
[4] = Drug level in monkey serum at 1 mg/kg, po at 24 hrs by LC-MS/MS analysis; assay type: ADME, organism-based, Macaca mulatta; design: dose 1 mg/kg, route oral; conditions: rhesus monkey, read-out: Drug uptake; procedure, shortened: as §1
[5] = Solubility of the compound in Japanese pharmacopoeia first fluid at pH 1.2 at 10 mM after 12 hrs; assay type: physicochemical
Procedure, shortened: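 Solubility measured in Japanese Pharmacopoeia First Fluid, pH 1.2.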

[6] = Solubility of the compound in Japanese pharmacopoeia second fluid at pH 6.8 at 10 mM after 12 hrs; assay type: physicochemical
Procedure, shortened: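 Solubility measured in Japanese Pharmacopoeia Second Fluid, pH 6.8.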

[7] = 1-Octanol-phosphate buffered saline distribution coefficient, log D of the compound at pH 7.4 after 30 mins by shake flask method; assay type: physicochemical
Procedure, shortened: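 Log D measured as the partition between 1-octanol and phosphate buffered saline, pH 7.4.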

[8] = Bioavailability in monkey at 1 mg/kg, iv after 24 hrs by LC-MS/MS analysis; assay type: ADME, organism-based, Macaca mulatta; conditions: rhesus monkey, in vivo

Compound | remaining at 1 µM [1] [%] | AUC [2] [ng·h/mL] | Cmax [3] [ng/mL] | concentration at 24 h [4] [ng/mL] | solubility at 12 h, 10000 µM [5] [µg/mL] | solubility at 12 h, 10000 µM [6] [µg/mL] | logD at 0.5 h [7] | bioavailability [8] [%]
CN1CCc2nc(C(=O)Nc3ccccc3CNC(=O)c3ccc(Cl)s3)sc2C1 | 53 | – | – | – | – | – | – | –
CN1CCc2nc(C(=O)Nc3ccccc3CNC(=O)c3ccc(Cl)s3)sc2C1.Cl | – | 346 | 95.9 | 0.6 | – | – | – | –
CC(C)N1CCc2nc(C(=O)Nc3cc(C(=O)O)ccc3CCC(=O)Nc3ccc(Br)cc3)sc2C1 | 88 | – | – | – | 65 (≈ 114 µM) | 520 (≈ 910 µM) | 1.08 | –
CN1CCc2nc(C(=O)Nc3c(CNC(=O)c4ccc(Cl)s4)cccc3C(=O)O)sc2C1 | – | – | – | – | 710 (≈ 1450 µM) | > 800 | -0.38 | –
CN1CCc2nc(C(=O)Nc3cc(C(=O)O)ccc3CNC(=O)c3ccc(Cl)s3)sc2C1 | 71 | – | – | – | 55 (≈ 112 µM) | > 850 | -0.29 | –
CN1CCc2nc(C(=O)Nc3ccc(C(=O)O)cc3CNC(=O)c3ccc(Cl)s3)sc2C1 | 95 | – | – | – | 72 (≈ 147 µM) | 13 (≈ 26.5 µM) | – | –
CN1CCc2nc(C(=O)Nc3c(CNC(=O)c4ccc(Cl)s4)cccc3C(N)=O)sc2C1 | 94 | – | – | – | 740 (≈ 1510 µM) | 710 (≈ 1450 µM) | – | –
CN1CCc2nc(C(=O)Nc3cc(C(N)=O)ccc3CNC(=O)c3ccc(Cl)s3)sc2C1 | 77 | – | – | – | 30 (≈ 61.2 µM) | < 2.4 | – | –
CNC(=O)c1cccc(CNC(=O)c2ccc(Cl)s2)c1NC(=O)c1nc2c(s1)CN(C)CC2 | 80 | – | – | – | 830 (≈ 1650 µM) | 130 (≈ 258 µM) | – | –
CNC(=O)c1ccc(CNC(=O)c2ccc(Cl)s2)c(NC(=O)c2nc3c(s2)CN(C)CC3)c1 | 85 | – | – | – | 140 (≈ 278 µM) | 2.7 (≈ 5.36 µM) | – | –
CN1CCc2nc(C(=O)Nc3c(CNC(=O)c4ccc(Cl)s4)cccc3C(=O)N(C)C)sc2C1 | 81 | – | – | – | 900 (≈ 1740 µM) | 980 (≈ 1890 µM) | – | –
CN1CCc2nc(C(=O)Nc3cc(C(=O)N(C)C)ccc3CNC(=O)c3ccc(Cl)s3)sc2C1 | 67 | – | – | – | > 900 | 830 (≈ 1600 µM) | – | –
COC(=O)c1ccc(CNC(=O)c2ccc(Cl)s2)c(NC(=O)c2nc3c(s2)CN(C)CC3)c1 | 42 | – | – | – | 890 (≈ 1760 µM) | 52 (≈ 103 µM) | – | –
CN1CCc2nc(C(=O)Nc3cc(C(=O)NS(C)(=O)=O)ccc3CNC(=O)c3ccc(Cl)s3)sc2C1 | – | – | – | – | 990 (≈ 1740 µM) | 1000 (≈ 1760 µM) | – | –
CN1CCc2nc(C(=O)Nc3cc(-c4nnn[nH]4)ccc3CNC(=O)c3ccc(Cl)s3)sc2C1 | – | – | – | – | 320 (≈ 621 µM) | 470 (≈ 913 µM) | – | –
CC(C)N1CCc2nc(C(=O)Nc3c(CNC(=O)c4ccc(Cl)s4)cccc3C(=O)O)sc2C1 | 96 | – | – | – | 1000 (≈ 1930 µM) | 1000 (≈ 1930 µM) | 0.28 | –
CC(C)N1CCc2nc(C(=O)Nc3cc(C(=O)O)ccc3CNC(=O)c3ccc(Cl)s3)sc2C1 | 96 | – | – | – | 49 (≈ 94.4 µM) | 41 (≈ 79 µM) | 0.57 | 51
O=C(NCc1cccc(C(=O)O)c1NC(=O)c1nc2c(s1)COCC2)c1ccc(Cl)s1 | 57 | – | – | – | 2 (≈ 4.18 µM) | 930 (≈ 1950 µM) | -0.12 | –
O=C(O)c1ccc(CNC(=O)c2ccc(Cl)s2)c(NC(=O)c2nc3c(s2)COCC3)c1 | 82 | – | – | – | 2 (≈ 4.18 µM) | 950 (≈ 1990 µM) | 0.02 | –
CCN1CCc2nc(C(=O)Nc3cc(C(=O)O)ccc3CNC(=O)c3ccc(Cl)s3)sc2C1 | 97 | – | – | – | 230 (≈ 455 µM) | 1000 (≈ 1980 µM) | 0.14 | –
COCC(C)N1CCc2nc(C(=O)Nc3cc(C(=O)O)ccc3CNC(=O)c3ccc(Cl)s3)sc2C1 (centres undefined) | 100 | – | – | – | 610 (≈ 1110 µM) | 1000 (≈ 1820 µM) | 0.41 | –
CC(CF)N1CCc2nc(C(=O)Nc3cc(C(=O)O)ccc3CNC(=O)c3ccc(Cl)s3)sc2C1 (centres undefined) | 94 | – | – | – | 160 (≈ 298 µM) | 580 (≈ 1080 µM) | 0.45 | –

Compound | remaining at 1 µM [1] [%] | AUC [2] [ng·h/mL] | Cmax [3] [ng/mL] | concentration at 24 h [4] [ng/mL] | solubility at 12 h, 10000 µM [5] [µg/mL] | solubility at 12 h, 10000 µM [6] [µg/mL] | logD at 0.5 h [7] | bioavailability [8] [%]
O=C(O)c1ccc(CNC(=O)c2ccc(Cl)s2)c(NC(=O)c2nc3c(s2)CN(C(CF)CF)CC3)c1 | 100 | – | – | – | 120 (≈ 216 µM) | 870 (≈ 1570 µM) | 0.44 | –
CN1CCc2nc(C(=O)Nc3cc(C(=O)O)ccc3CCC(=O)Nc3ccc(Cl)cc3)sc2C1 | 95 | – | – | – | 430 (≈ 862 µM) | 24 (≈ 48.1 µM) | 0.27 | –
CN1CCc2nc(C(=O)Nc3cc(C(=O)O)ccc3CCC(=O)Nc3ccc(Cl)cn3)sc2C1 | 92 | – | – | – | 250 (≈ 500 µM) | 210 (≈ 420 µM) | -0.28 | –
CC(C)N1CCc2nc(C(=O)Nc3c(CCC(=O)Nc4ccc(Cl)cc4)cccc3C(=O)O)sc2C1 | 100 | – | – | – | 1000 (≈ 1900 µM) | 830 (≈ 1570 µM) | 0.66 | –
CC(C)N1CCc2nc(C(=O)Nc3cc(C(=O)O)ccc3CCC(=O)Nc3ccc(Cl)cc3)sc2C1 | 100 | – | – | – | 490 (≈ 930 µM) | 720 (≈ 1370 µM) | 0.82 | 67
CC(C)N1CCc2nc(C(=O)Nc3cc(C(=O)O)ccc3CCC(=O)Nc3ccc(Cl)cn3)sc2C1 | 100 | – | – | – | 810 (≈ 1530 µM) | 86 (≈ 163 µM) | 0.23 | –
CC(C)N1CCc2nc(C(=O)Nc3cc(C(=O)O)ccc3CCC(=O)Nc3ccc(F)cc3)sc2C1 | 94 | – | – | – | 980 (≈ 1920 µM) | 140 (≈ 274 µM) | 0.27 | –
CC(C)N1CCc2nc(C(=O)Nc3cc(C(=O)O)cc(F)c3CCC(=O)Nc3ccc(Cl)cc3)sc2C1 | 100 | – | – | – | 970 (≈ 1780 µM) | 11 (≈ 20.2 µM) | 1.1 | –
CC(C)N1CCc2nc(C(=O)Nc3cc(C(=O)O)cc(Cl)c3CCC(=O)Nc3ccc(Cl)cc3)sc2C1 | 93 | – | – | – | 450 (≈ 801 µM) | 160 (≈ 285 µM) | 1.61 | 52
CC(C)N1CCc2nc(C(=O)Nc3cc(C(=O)O)cc(C(F)(F)F)c3CCC(=O)Nc3ccc(Cl)cc3)sc2C1 | 77 | – | – | – | 700 (≈ 1180 µM) | 310 (≈ 521 µM) | 1.64 | –
COc1cc(C(=O)O)cc(NC(=O)c2nc3c(s2)CN(C(C)C)CC3)c1CCC(=O)Nc1ccc(Cl)cc1 | 87 | – | – | – | 810 (≈ 1450 µM) | 39 (≈ 70 µM) | 1.15 | –
CCOc1cc(C(=O)O)cc(NC(=O)c2nc3c(s2)CN(C(C)C)CC3)c1CCC(=O)Nc1ccc(Cl)cc1 | 93 | – | – | – | 370 (≈ 648 µM) | 3 (≈ 5.25 µM) | 1.62 | –
CC(C)Oc1cc(C(=O)O)cc(NC(=O)c2nc3c(s2)CN(C(C)C)CC3)c1CCC(=O)Nc1ccc(Cl)cc1 | 86 | – | – | – | 320 (≈ 547 µM) | 130 (≈ 222 µM) | 1.91 | –
CN1CCc2nc(C(=O)Nc3cc(C(=O)O)ccc3CNC(=O)c3ccc(Cl)s3)sc2C1.Cl | – | 247 | 25.8 | 4 | – | – | – | –
CN1CCc2nc(C(=O)Nc3c(CNC(=O)c4ccc(Cl)s4)cccc3C(N)=O)sc2C1.Cl | – | 285 | 109 | – | – | – | – | –
CC(C)N1CCc2nc(C(=O)Nc3c(CNC(=O)c4ccc(Cl)s4)cccc3C(=O)O)sc2C1.Cl | – | 221 | 50.5 | 2 | – | – | – | –
CC(C)N1CCc2nc(C(=O)Nc3cc(C(=O)O)ccc3CNC(=O)c3ccc(Cl)s3)sc2C1.Cl | – | 605 | 67.1 | 7.1 | – | – | – | –
CC(C)N1CCc2nc(C(=O)Nc3cc(C(=O)O)ccc3CCC(=O)Nc3ccc(Cl)cc3)sc2C1.Cl | – | 1370 | 87 | 26 | – | – | – | –
CC(C)N1CCc2nc(C(=O)Nc3cc(C(=O)O)ccc3CCC(=O)Nc3ccc(Cl)cn3)sc2C1.Cl | – | 785 | 98 | 9.5 | – | – | – | –
CC(C)N1CCc2nc(C(=O)Nc3cc(C(=O)O)cc(F)c3CCC(=O)Nc3ccc(Cl)cc3)sc2C1.Cl | – | 448 | 32 | 6.1 | – | – | – | –
CC(C)N1CCc2nc(C(=O)Nc3cc(C(=O)O)cc(Cl)c3CCC(=O)Nc3ccc(Cl)cc3)sc2C1.Cl | – | 724 | 67 | 17 | – | – | – | –
